Assay outcomes: PubChem BioAssay, several laboratories
In the library only some 2.6% were active in any assay of this set; here they are far more common.
PGE2 EP2 inh: blocks the human prostaglandin E2 receptor EP2; P43116; C6 glioma cells expressing human EP2, cAMP TR-FRET; cells stimulated with saturating PGE2; inhibition, % at 25 µM; actives 0.52% (n = 260,000);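 active means percent inhibition above 40 after rounding to a whole number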;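 further: rat C6 glioma host cells with rolipram phosphodiesterase inhibitor present; the protocol text gives 20 µM as final concentration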
Target sequence (P43116 whole entry, looked up): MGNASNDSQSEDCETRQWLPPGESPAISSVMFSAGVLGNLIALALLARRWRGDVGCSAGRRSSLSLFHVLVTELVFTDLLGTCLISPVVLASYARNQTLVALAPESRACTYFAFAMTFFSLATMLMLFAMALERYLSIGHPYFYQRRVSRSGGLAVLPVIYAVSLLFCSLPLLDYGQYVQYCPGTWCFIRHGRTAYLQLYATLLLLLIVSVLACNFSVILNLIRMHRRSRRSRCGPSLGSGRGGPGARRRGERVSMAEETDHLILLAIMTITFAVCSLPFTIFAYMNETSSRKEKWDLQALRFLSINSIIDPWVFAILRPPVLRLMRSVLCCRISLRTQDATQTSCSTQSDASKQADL
EP2 modulator: EP2 receptor (human) modulation; P43116; EP2-expressing cells, cAMP HTRF FRET, PGE2 co-stimulation; induction, % at 25 µM; actives 0.83% (n = 260,000); AID 940;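 active means compounds whose cAMP rise, as percent of the full-agonist control response, exceeds 60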;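 further: rat C6 glioma line stably carrying human EP2 under a CMV promoter; the protocol text gives 20 µM as final concentration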
T cell HTS: modulates CD8 T cell binding to vesicles; actives 0.068% (n = 330,000); AID 2052; response (vesicle binding), % at 7 µM; 2C CD8+ T cell-vesicle binding, flow cytometry; active compounds read low;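 active means response, share of CD8 T cells binding vesicles, and their 90th percentile fluorescence all below set limits, cut at about 80% in these data, passing the limit was not always enough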;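 further: values below 100% mean blocked vesicle binding to the CD8+ T cells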
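Assay system: 2C TCR transgenic mouse naive CD8+ T cells, MACS-purified | Read-out: CD8+ gate FL2 mean fluorescence as % of same-row positive control | Signal: High-throughput flow cytometry with anti-B7-1 and anti-CD8 staining | Timing: Binding step 1.5 h, 37 °C, antibody labelling 20 min, ice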
MC4R antag cAMP: human MC4R antagonism in cAMP assay; P32245; MC4R-expressing cells, MTII-stimulated cAMP, LANCE TR-FRET; inhibition, % at 6.5 µM; actives 0.48% (n = 360,000);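 active means inhibition above its plate's cutoff, the mean of tested wells on that plate plus 3 SD, cut at about 29% in these data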
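system = U2OS cells with stable human MC4R expression | also added = Melanotan II challenge after compound preincubation | dosing = one concentration, 6.5 µM nominal | incubation = compound 30 min, challenge 1 h, detection 1 h | measured by = TR-FRET with Eu-cAMP and labeled anti-cAMP, 671 nm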
Granule exo inh: lytic granule exocytosis inhibition; TALL-104 LAMP-1 surface exposure, flow cytometry; cells stimulated with thapsigargin and PMA; inhibition, % at 10 µM; actives 0.66% (n = 360,000); AID 651702;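 active means inhibition above about 55%, limit read from the data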
MC4R barr agon: activates human MC4R beta-arrestin recruitment. P32245. U2OS MC4R beta-arrestin complementation, luminescence; percent of melanotan II response, DMSO zero. activation, % at 8.9 µM. actives 0.98% (n = 360,000). AID 540308;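 active means activation above a per-plate cutoff, the mean activation of sample wells on that plate plus 3 SD, cut at about 8% in these data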
Hits are given with their value; – = inactive; · = not tested or not shown.

SMILES | PGE2 EP2 inh | EP2 modulator | T cell HTS | MC4R antag cAMP | Granule exo inh | MC4R barr agon
CC12CC3(C)CC(C)(C1)CC(C(=O)NC(=S)N1CCOCC1)(C2)C3 | – | – | – | – | – | 8.7
Clc1ccc(CN2CCCN(Cc3ccc(Cl)cc3)C2c2cc3ccccc3c3ccccc23)cc1 | 51.1 | – | · | · | · | ·
O=C1C=C(Nc2ccccc2)C(=O)c2ccccc21 | – | – | – | – | – | –
CCOc1ccccc1CNC(=O)Cn1ccc2cc(S(=O)(=O)N3CCCCCC3)ccc21 | · | · | – | – | – | –
COCCCN1C(=O)c2ccc(C(=O)OCC(=O)NCc3cccc(OC)c3)cc2C1=O | · | · | – | – | – | –
Cc1ccc(C(=O)C2=C(O)C(=O)N(Cc3cccnc3)C2c2ccc(Cl)cc2)o1 (configuration not stated) | · | · | – | – | – | –
CCOCCCNc1nc2c(c(=O)[nH]c(=O)n2C)n1CCOC | – | – | · | · | · | ·
CCc1cc2cccc(C)c2nc1SCC(=O)N1CCOCC1 | – | – | · | · | · | ·
Nc1nc(SCC(=O)NC2CCCCC2)n[nH]1 | · | · | – | – | 76 | –
O=C(N/N=C/c1ccc(-c2ccc([N+](=O)[O-])cc2)o1)[C@H]1C[C@@H]1c1ccccc1 | – | – | – | – | 62 | –
COc1cc(SC)ccc1C(=O)Nc1ccncc1 | – | – | – | – | – | –
O=C1c2ccccc2C(Nc2ccccc2)N1Cc1ccc2c(c1)OCO2 (configuration not stated) | – | 72 | – | – | – | –
Cc1occc1-c1nnc(SCC(=O)N2CCCCC2)n1C | · | · | · | – | – | –
CCOC(=O)c1c(NC(=O)Cn2nc(C(=O)O)c3ccccc3c2=O)sc(C)c1C | – | – | – | – | – | 9.0
CC(C)COP(=O)(OCC(C)C)C(Nc1ccccc1)c1ccc(F)cc1 (configuration not stated) | – | – | – | – | – | –
NC(N)=Nc1ccc(-c2ccc(N=C(N)N)cc2)cc1 | 48.5 | – | · | · | · | ·
N#Cc1cc2cc3c(cc2nc1SCC(=O)NCc1ccccc1)OCCO3 | 43.0 | – | · | · | · | ·
Cc1ccc(S(=O)(=O)NCc2c(Cl)cccc2Oc2ccccc2)cc1 | – | 69 | – | – | – | –
NC(=O)CSc1nc2ccccc2c(=O)n1CCc1ccccc1 | – | – | – | – | – | –
COc1ccc(OC)c(-c2csc(N(Cc3ccco3)C(=O)c3ccco3)n2)c1 | – | – | – | – | – | –
Cc1nn(C)c(C)c1Nc1ccc(N2C(=O)C3C4C=CC(C4)C3C2=O)cc1[N+](=O)[O-] (configuration not stated) | – | – | – | – | – | –
CN(C)CCCc1c2ccccc2nc2ccc(Cl)cc12 | 57.5 | – | · | · | · | ·
Fc1c(F)c(C(F)(F)F)c(F)c(F)c1N/N=C\c1cccs1 | 123.8 | – | – | – | – | –
O=C1/C(=C/Nc2cccc([N+](=O)[O-])c2)CCc2ccccc21 | – | – | – | – | 88.8 | 9.2
Cc1ccc(C)c(N(C)C(=O)c2cc3c(=O)[nH]c4ccc(C)cc4c3s2)c1 | – | – | – | – | – | 9.1
SMILES | PGE2 EP2 inh | EP2 modulator | T cell HTS | MC4R antag cAMP | Granule exo inh | MC4R barr agon
COc1ccccc1C(=O)NC(=S)Nc1ccc(S(=O)(=O)N2CCN(C)CC2)cc1 | – | – | 0.0 | – | – | –
O=C(NNc1c2ccccc2nc2ccccc12)c1ccccc1O | – | – | – | – | 108 | –
CN(C)S(=O)(=O)c1ccc(C(=O)OCC2COC(C)(C)O2)cc1 (configuration not stated) | · | · | – | – | – | –
CCCN(CCC)C(=O)c1cc2c(=O)[nH]c3ccc(C)cc3c2s1 | – | – | – | – | – | –
CC1=CC(=O)c2ccccc2C1=O | 46.1 | – | – | – | – | –
O=[N+]([O-])c1ccc(Cl)c(-c2ccc(/C=N/c3c(-c4ccco4)nc4ccccn34)o2)c1 | · | – | – | – | – | –
NC1=NC(=O)/C(=C/c2ccccc2OS(=O)(=O)c2ccccc2)S1 | – | – | – | – | – | –
COc1ccc2c3c(ccc2c1)C(=O)/C(=C/O)CC3 | · | · | · | – | – | 26.1
C#Cc1ccc([C@@H]2C=C(C(=O)OCC=C)O[C@H](OCC)[C@H]2CCCO)cc1 | · | – | – | – | – | –
NS(=O)(=O)c1ccc(CCNc2nn3c(-c4ccc(F)c(Cl)c4)cnc3s2)cc1 | · | · | · | – | – | –
Clc1ccccc1-c1nnc2n1CCCCC2 | – | – | – | – | – | –
CCCCN1C(=O)Cc2c1nc(N)c1c(N)nc(N(CCC)CCC)c(C#N)c21 | · | – | – | – | 71.6 | –
CCCCn1nnnc1C(c1cc2ccccc2o1)N1CCCN(C(=O)OC(C)(C)C)CC1 (configuration not stated) | · | · | · | · | – | ·
COc1ccc2nc3ccccc3nc2c1NC(=O)c1ccc(Br)cc1 | – | – | – | – | – | –
O=c1c2ccccc2nc(-c2ccc(Br)cc2)n1Cc1ccccc1 | – | 62.7 | – | – | – | –
O=C(c1ccccc1-c1nc(-c2ccccc2)no1)N1CCCC1 | – | – | – | – | – | –
O=C(Nc1ccc(NC(=O)C2CC2)nc1)c1ccccc1F | · | · | – | – | – | –
CCCC(c1nnnn1C1CCCCC1)N1CCN(C(=O)c2ccco2)CC1 (configuration not stated) | · | · | – | – | – | –
COC(=O)COc1cc(OCC(=O)OC)c2c(-c3ccccc3)cc(=O)oc2c1 | · | · | – | – | – | –
CCOC(=O)/C=C1\CN(Cc2cc(OC)c(OC)c(OC)c2)S(=O)(=O)c2ccc(C(F)(F)F)cc21 | · | · | – | – | – | –
COc1ccc(-c2csc3nc(-c4cccnc4)nc(N4CCC(C(N)=O)CC4)c23)cc1OC | – | – | – | – | – | –
COc1ccc(NC(=O)c2ccc3ccccc3c2)cc1 | · | · | – | – | – | 8.8
O=C(/C(=C/c1cccnc1)n1ccnc1)c1ccc(Cl)cc1Cl | – | – | – | – | 95.6 | –
CCOC(=O)CSc1nc2c(C)cccc2cc1CC | – | 73 | · | · | · | ·
N#C/C(=C\c1cn(-c2ccccc2)nc1-c1cccnc1)c1nnc2n1CCCCC2 | – | – | – | – | – | –
Cc1ccc(NC(=O)C(=O)NC(C)C2COc3ccccc3O2)cc1 (configuration not stated) | – | – | – | – | – | 10.9
Oc1cccc(C(=S)N2CCN(Cc3ccccc3)CC2)c1 | – | – | – | – | – | –
COc1cc2nc(NCCCN3CCN(C)CC3)n3nc(-c4ccccc4)nc3c2cc1OC | – | – | – | – | – | –
O=C(O)c1ccc(-c2ccc(/C=N/Nc3ccc([N+](=O)[O-])cc3)o2)cc1 | 46 | – | – | – | – | –
CCc1ccc(Nc2nc(N)nc(CSc3nnnn3-c3ccccc3)n2)cc1 | – | – | – | – | – | 8.5
